# According to the RNAGym collection of RNA variant scans (doi:10.1038/s41586-018-0170-7):
# B1: tRNA (parent)
# chain: GUUCCGUUGGCGUAAUGGUAACGCGUCUCCCUCCUAAGGAGAAGACUGCGGGUUCGAGUCCCGUACGGAACG
# Variants of: B1
# Experiment: yeast fitness, log relative to wild type (ln ratio); higher = fitter; tRNA-Arg(CCU), competitive growth, 37 C, 1 M NaCl
# Summary of the method: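 Fitness is the natural log of a genotype's generation count divided by that of the wild type. A combinatorial library of tRNA-Arg(CCU) variants sat on a HIS3 centromeric plasmid in BY4742 lacking the chromosomal gene, from two independent transformations. Pools grew 4 generations in SC-HIS at 30 °C, then ~6.5 generations (~26.5 h) in SC-HIS 1M NaCl at 37 °C, with three outputs per input. Generations came from OD-scaled log2 output/input frequency, inverse-variance weighted across replicates, with variants counted by 125 bp paired-end Illumina sequencing.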
row,Variant,yeast fitness (ln)
1,GCUCCUUUGGCGUAAUGGUAACGCGUUUCCCUCCUAAGGAGACGAUUGCGGGUUCGAGUCCCGUAUGGAACG [U2C G6U C27U A43C C46U C66U],-0.0875
2,ACUCCUUUGGCGUAAUGGUAACGCGUUUCCCUCCUAAGGAGACGACUGCGGGUUCGAGUCCCGUAUGGGGUG [G1A U2C G6U C27U A43C C66U A69G A70G C71U],-0.117
3,GCUCCUUUGGCGUAAUGGUAACGCGUUUCCCUCCUAAGGAGACGAUUGCGGGUUCGAGUCCCGUACGGAAUG [U2C G6U C27U A43C C46U C71U],-0.17
4,GGUCCAUUGGCGUAAUGGUAACGCGUUUCCCUCCUAAGGAGACGAUUGCGGGUUCGAGUCCCGUACGGAAUG [U2G G6A C27U A43C C46U C71U],-0.134
5,GCUCCUUUGGCGUAAUGGUAACGCGUUUCCCUCCUAAGGAGACGACUGCGGGUUCGAGUCCCGUAUGGAGCG [U2C G6U C27U A43C C66U A70G],-0.366
6,AUUCCGUUGGCGUAAUGGUAACGCGUCUCCCUCCUAAGGAGACGAUUGCGGGUUCGAGUCCCGUACGGGGCG [G1A A43C C46U A69G A70G],-0.104
7,GUUCCUUUGGCGUAAUGGUAACGCGUCUCCCUCCUAAGGAGAAGAUUGCGGGUUCGAGUCCCGUAAGGAAUG [G6U C46U C66A C71U],-0.00198
8,GUUCCUUUGGCGUAAUGGUAACGCGUCUCCCUCCUAAGGAGAAGACUGCGGGUUCGAGUCCCGUAUGGAAUG [G6U C66U C71U],-0.639
9,GUUCCUUUGGCGUAAUGGUAACGCGUCUCCCUCCUAAGGAGACGACUGCGGGUUCGAGUCCCGUAAGGAAUG [G6U A43C C66A C71U],-0.177
10,ACUCCGUUGGCGUAAUGGUAACGCGUCUCCCUCCUAAGGAGACGAUUGCGGGUUCGAGUCCCGUAUGGGGCG [G1A U2C A43C C46U C66U A69G A70G],-0.0919
11,GGUCCAUUGGCGUAAUGGUAACGCGUCUCCCUCCUAAGGAGACGACUGCGGGUUCGAGUCCCGUACGGGUCG [U2G G6A A43C A69G A70U],-0.171
12,GCUCCUUUGGCGUAAUGGUAACGCGUCUCCCUCCUAAGGAGAAGAUUGCGGGUUCGAGUCCCGUAUGGGGUG [U2C G6U C46U C66U A69G A70G C71U],-0.1
13,GGUCCGUUGGCGUAAUGGUAACGCGUCUCCCUCCUAAGGAGAAGAUUGCGGGUUCGAGUCCCGUAAGGGAUG [U2G C46U C66A A69G C71U],-0.191
14,AUUCCUUUGGCGUAAUGGUAACGCGUUUCCCUCCUAAGGAGAAGACUGCGGGUUCGAGUCCCGUAUGGGUCG [G1A G6U C27U C66U A69G A70U],-0.368
15,GUUCCAUUGGCGUAAUGGUAACGCGUUUCCCUCCUAAGGAGAAGACUGCGGGUUCGAGUCCCGUAAGGGUCG [G6A C27U C66A A69G A70U],-0.243
16,GUUCCGUUGGCGUAAUGGUAACGCGUUUCCCUCCUAAGGAGACGAUUGCGGGUUCGAGUCCCGUAUGGGGCG [C27U A43C C46U C66U A69G A70G],-0.211
17,GGUCCAUUGGCGUAAUGGUAACGCGUUUCCCUCCUAAGGAGACGAUUGCGGGUUCGAGUCCCGUAAGGGAUG [U2G G6A C27U A43C C46U C66A A69G C71U],-0.283
18,GUUCCGUUGGCGUAAUGGUAACGCGUCUCCCUCCUAAGGAGAAGACUGCGGGUUCGAGUCCCGUAAGGAACG [C66A],-0.00943
19,GCUCCAUUGGCGUAAUGGUAACGCGUUUCCCUCCUAAGGAGAAGAUUGCGGGUUCGAGUCCCGUACGGAUCG [U2C G6A C27U C46U A70U],-0.0585

row,Variant,yeast fitness (ln)
1,AGUCCGUUGGCGUAAUGGUAACGCGUCUCCCUCCUAAGGAGAAGAUUGCGGGUUCGAGUCCCGUACGGAUCG [G1A U2G C46U A70U],-0.115
2,AGUCCUUUGGCGUAAUGGUAACGCGUUUCCCUCCUAAGGAGAAGACUGCGGGUUCGAGUCCCGUAUGGAUCG [G1A U2G G6U C27U C66U A70U],-0.386
3,AUUCCAUUGGCGUAAUGGUAACGCGUCUCCCUCCUAAGGAGAAGACUGCGGGUUCGAGUCCCGUAUGGAAUG [G1A G6A C66U C71U],-0.0242
4,ACUCCAUUGGCGUAAUGGUAACGCGUCUCCCUCCUAAGGAGACGACUGCGGGUUCGAGUCCCGUACGGAGUG [G1A U2C G6A A43C A70G C71U],-0.13
5,ACUCCUUUGGCGUAAUGGUAACGCGUCUCCCUCCUAAGGAGACGAUUGCGGGUUCGAGUCCCGUAUGGAUCG [G1A U2C G6U A43C C46U C66U A70U],-0.167
6,GUUCCUUUGGCGUAAUGGUAACGCGUUUCCCUCCUAAGGAGAAGAUUGCGGGUUCGAGUCCCGUAUGGGAUG [G6U C27U C46U C66U A69G C71U],-0.543
7,AUUCCAUUGGCGUAAUGGUAACGCGUUUCCCUCCUAAGGAGAAGACUGCGGGUUCGAGUCCCGUAUGGAGUG [G1A G6A C27U C66U A70G C71U],-0.566
8,AUUCCUUUGGCGUAAUGGUAACGCGUCUCCCUCCUAAGGAGAAGACUGCGGGUUCGAGUCCCGUACGGAUCG [G1A G6U A70U],-0.156
9,GCUCCUUUGGCGUAAUGGUAACGCGUUUCCCUCCUAAGGAGACGACUGCGGGUUCGAGUCCCGUAUGGGAUG [U2C G6U C27U A43C C66U A69G C71U],-0.522
10,GGUCCAUUGGCGUAAUGGUAACGCGUCUCCCUCCUAAGGAGACGACUGCGGGUUCGAGUCCCGUACGGAUCG [U2G G6A A43C A70U],-0.14
11,GGUCCAUUGGCGUAAUGGUAACGCGUUUCCCUCCUAAGGAGACGACUGCGGGUUCGAGUCCCGUAUGGAUUG [U2G G6A C27U A43C C66U A70U C71U],-0.339
12,GCUCCUUUGGCGUAAUGGUAACGCGUCUCCCUCCUAAGGAGAAGACUGCGGGUUCGAGUCCCGUAUGGAUUG [U2C G6U C66U A70U C71U],-0.233
13,GUUCCGUUGGCGUAAUGGUAACGCGUCUCCCUCCUAAGGAGAAGAUUGCGGGUUCGAGUCCCGUACGGGAUG [C46U A69G C71U],-0.00543
14,GCUCCAUUGGCGUAAUGGUAACGCGUCUCCCUCCUAAGGAGACGACUGCGGGUUCGAGUCCCGUACGGGUCG [U2C G6A A43C A69G A70U],-0.0661
15,ACUCCGUUGGCGUAAUGGUAACGCGUUUCCCUCCUAAGGAGAAGACUGCGGGUUCGAGUCCCGUAUGGAUUG [G1A U2C C27U C66U A70U C71U],-0.256
16,GGUCCAUUGGCGUAAUGGUAACGCGUUUCCCUCCUAAGGAGAAGAUUGCGGGUUCGAGUCCCGUAAGGAUCG [U2G G6A C27U C46U C66A A70U],-0.134
17,GUUCCAUUGGCGUAAUGGUAACGCGUUUCCCUCCUAAGGAGAAGAUUGCGGGUUCGAGUCCCGUAAGGAUUG [G6A C27U C46U C66A A70U C71U],-0.234
18,GUUCCAUUGGCGUAAUGGUAACGCGUUUCCCUCCUAAGGAGAAGACUGCGGGUUCGAGUCCCGUAAGGAAUG [G6A C27U C66A C71U],-0.168
